# Measured values: ChEMBL document CHEMBL4257575, “Discovery of Novel Flavonoid Dimers To Reverse Multidrug Resistance Protein 1 (MRP1, ABCC1) Mediated Drug Resistance in Cancers Using a High Throughput Platform with "Click Chemistry"” (J Med Chem, 2018)
# Target: Multidrug resistance-associated protein 1 (Homo sapiens, UniProt P33527)
# Assay: Inhibition of MRP1 in human 2008/MRP1 cells assessed as potentiation of doxorubicin-induced cytotoxicity by measuring cell survival at 2 uM after 5 days by MTS assay relative to control
# Assay type: cell-based
# Conditions: 120 h
# In short: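 2008/MRP1 cells (retroviral human MRP1 transfectant; RPMI 1640, 10% FBS) at 4,000 per well, with 100 nM doxorubicin plus crude, unpurified click products in DMSO: 2 µM in the primary screen, 1 µM in the secondary. Incubated 5 days at 37 °C. MTS/PMS added for 2 h at 37 °C, absorbance read at 490 nm. % survival is relative to wells without DOX or product. Run in triplicate, at least three experiments.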
# Multidrug resistance-associated protein 1, sequence (P33527 whole entry): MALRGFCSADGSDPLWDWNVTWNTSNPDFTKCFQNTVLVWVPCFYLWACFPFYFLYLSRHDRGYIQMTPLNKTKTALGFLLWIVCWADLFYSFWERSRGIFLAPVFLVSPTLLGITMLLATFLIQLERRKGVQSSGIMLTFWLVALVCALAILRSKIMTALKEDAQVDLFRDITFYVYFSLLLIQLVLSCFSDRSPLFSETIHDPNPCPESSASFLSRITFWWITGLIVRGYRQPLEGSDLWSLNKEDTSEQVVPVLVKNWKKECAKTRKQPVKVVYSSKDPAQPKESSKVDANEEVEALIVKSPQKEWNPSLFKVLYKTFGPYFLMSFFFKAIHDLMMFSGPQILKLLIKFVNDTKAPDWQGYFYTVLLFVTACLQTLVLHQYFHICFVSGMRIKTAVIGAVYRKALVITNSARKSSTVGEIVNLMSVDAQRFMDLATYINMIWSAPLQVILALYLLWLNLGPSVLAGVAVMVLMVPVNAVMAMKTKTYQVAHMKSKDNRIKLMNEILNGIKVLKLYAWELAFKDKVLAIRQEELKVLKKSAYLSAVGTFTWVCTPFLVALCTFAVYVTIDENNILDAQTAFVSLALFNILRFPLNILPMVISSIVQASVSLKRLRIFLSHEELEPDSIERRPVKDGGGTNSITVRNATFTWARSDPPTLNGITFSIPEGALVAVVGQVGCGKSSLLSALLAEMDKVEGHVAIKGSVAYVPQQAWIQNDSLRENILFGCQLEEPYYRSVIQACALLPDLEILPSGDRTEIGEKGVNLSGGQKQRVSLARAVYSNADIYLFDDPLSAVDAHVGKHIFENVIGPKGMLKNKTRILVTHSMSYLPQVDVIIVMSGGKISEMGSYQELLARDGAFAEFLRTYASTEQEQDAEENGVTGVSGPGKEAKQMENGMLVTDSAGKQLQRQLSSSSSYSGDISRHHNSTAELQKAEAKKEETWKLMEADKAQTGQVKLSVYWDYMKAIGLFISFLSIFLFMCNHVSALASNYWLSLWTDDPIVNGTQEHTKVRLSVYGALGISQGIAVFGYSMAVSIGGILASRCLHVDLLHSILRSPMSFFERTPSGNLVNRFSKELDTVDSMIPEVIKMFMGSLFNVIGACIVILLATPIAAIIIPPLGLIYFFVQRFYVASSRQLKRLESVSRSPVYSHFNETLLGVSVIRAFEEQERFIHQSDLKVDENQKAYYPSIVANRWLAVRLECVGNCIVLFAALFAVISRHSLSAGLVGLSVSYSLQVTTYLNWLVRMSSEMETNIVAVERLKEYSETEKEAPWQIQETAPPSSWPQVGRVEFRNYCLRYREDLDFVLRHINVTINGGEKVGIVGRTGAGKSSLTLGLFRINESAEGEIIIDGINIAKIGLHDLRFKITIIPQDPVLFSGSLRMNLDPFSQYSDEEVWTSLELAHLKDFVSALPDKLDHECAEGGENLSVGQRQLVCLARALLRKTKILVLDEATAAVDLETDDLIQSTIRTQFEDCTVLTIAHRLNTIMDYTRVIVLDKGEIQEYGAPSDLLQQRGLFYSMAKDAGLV
row,Structure (SMILES),Survival
1,O=Cc1ccc(OCCCCc2cn(CCOCCOc3ccc4c(=O)cc(-c5ccccc5)oc4c3)nn2)cc1,82%
2,O=C(/C=C/c1ccc(OCCCCc2cn(CCOCCOCCOc3ccc4c(=O)cc(-c5ccccc5)oc4c3)nn2)cc1)c1ccccc1O,72%
3,O=C(/C=C/c1ccc(OCCCCc2cn(CCOc3cccc4c(=O)cc(-c5ccccc5)oc34)nn2)cc1)c1ccccc1O,85%
4,[N-]=[N+]=NCCOCCOCCOc1ccc(-c2cc(=O)c3cc(F)ccc3o2)cc1,85%
5,Cc1ccc2oc(-c3ccc(OCCOCCOCCn4cc(CCCCOc5ccc(/C=C/C(=O)c6ccc(F)cc6O)cc5)nn4)cc3)cc(=O)c2c1,63%
6,Cc1ccc(C(=O)/C=C/c2ccc(OCCCCc3cn(CCOCCOCCOc4ccc(-c5oc6ccccc6c(=O)c5OCc5ccccc5)cc4)nn3)cc2)c(O)c1,71%
7,O=c1cc(-c2ccccc2)oc2cc(OCCCCc3cn(CCOCCOc4ccc5c(=O)cc(-c6ccccc6)oc5c4)nn3)ccc12,53%
8,Cc1ccc(O)c(C(=O)/C=C/c2ccc(OCCCCc3cn(CCOCCOCCOc4ccc5c(=O)cc(-c6ccccc6)oc5c4)nn3)cc2)c1,84%
9,O=c1cc(-c2ccc(OCCOCCn3cc(CN(Cc4ccccc4)Cc4cn(CCOCCOc5ccc(-c6cc(=O)c7cc(F)ccc7o6)cc5)nn4)nn3)cc2)oc2ccc(F)cc12,70%
10,Cc1ccc2oc(-c3ccc(OCCCCc4cn(CCOCCOCCOc5ccc(-c6oc7ccccc7c(=O)c6OCc6ccccc6)cc5)nn4)cc3)cc(=O)c2c1,59%
11,C#CCN(CC#C)Cc1ccccc1,81%
12,O=c1cc(-c2ccccc2)oc2cc(OCCOCCn3cc(CN(Cc4cn(CCOCCOc5ccc6oc(-c7ccccc7)cc(=O)c6c5)nn4)Cc4cn(CCOCCOc5ccc6oc(-c7ccccc7)cc(=O)c6c5)nn4)nn3)ccc12,83%
13,O=c1[nH]c(-c2ccc(OCCCc3cn(CCOCCOCCOc4ccc(-c5cc(=O)c6cc(F)ccc6o5)cc4)nn3)cc2)nc2ccccc12,51%
14,O=c1c(OCc2ccccc2)c(-c2cccc(OCCOCCn3cc(CNc4ccccc4)nn3)c2)oc2ccccc12,92%
15,O=c1cc(-c2ccccc2)oc2cc(OCCOCc3cn(CCOCCOc4cccc(-c5oc6ccccc6c(=O)c5OCc5ccccc5)c4)nn3)ccc12,77%
16,O=c1c(OCc2ccccc2)c(-c2cccc(OCCOCCn3cc(CN(Cc4ccccc4)Cc4cn(CCOCCOc5cccc(-c6oc7ccccc7c(=O)c6OCc6ccccc6)c5)nn4)nn3)c2)oc2ccccc12,87%
17,CCc1ccc(O)c(C(=O)/C=C/c2ccc(OCCCCc3cn(CCOc4cccc5c(=O)cc(-c6ccccc6)oc45)nn3)cc2)c1,86%
18,COc1cccc(COc2c(-c3ccc(OCCCCc4cn(CCOCCOCCOc5ccc(-c6cc(=O)c7ccccc7o6)cc5)nn4)cc3)oc3ccccc3c2=O)c1,58%
19,COCOc1cc(OCc2ccccc2)c2c(=O)cc(-c3ccc(OCCCc4cn(CCOCCOCCOc5ccc6c(=O)cc(-c7ccccc7)oc6c5)nn4)cc3)oc2c1,76%
20,COc1cccc(COc2c(-c3ccc(OCCOCCn4cc(CCCOc5ccc(-c6cc(=O)c7ccccc7o6)cc5)nn4)cc3)oc3ccccc3c2=O)c1,68%
21,CCc1ccc(O)c(C(=O)/C=C/c2ccc(OCCCCc3cn(CCOCCOCCOc4ccc(-c5cc(=O)c6cc(C)ccc6o5)cc4)nn3)cc2)c1,63%
22,O=c1cc(-c2ccccc2)oc2cc(OCCOCCOCCn3cc(CN(CCOc4ccc5c(=O)cc(-c6ccccc6)oc5c4)Cc4ccccc4)nn3)ccc12,51%

row,Structure (SMILES),Survival
1,O=C(/C=C/c1ccc(OCCCCc2cn(CCOCCOCCOc3ccc(-c4cc(=O)c5ccccc5o4)cc3)nn2)cc1)c1ccc(F)cc1O,55%
2,O=c1cc(-c2ccccc2)oc2c(OCCn3cc(CNc4ccccc4)nn3)cccc12,85%
3,O=c1cc(-c2ccc(OCCOCCn3cc(-c4cccc(-c5cn(CCOCCOc6ccc(-c7cc(=O)c8cc(F)ccc8o7)cc6)nn5)c4)nn3)cc2)oc2ccc(F)cc12,74%
4,C#CCCCCOc1ccc(/C=C/C(=O)c2ccccc2O)cc1,102%
5,Cc1ccc2oc(-c3ccc(OCCCCc4cn(CCOCCOc5cccc(-c6oc7ccccc7c(=O)c6OCc6ccccc6)c5)nn4)cc3)cc(=O)c2c1,55%
6,O=c1cc(-c2ccccc2)oc2cc(OCCn3cc(CN(Cc4cn(CCOc5ccc6occ(-c7ccccc7)c(=O)c6c5)nn4)Cc4cn(CCOc5ccc6occ(-c7ccccc7)c(=O)c6c5)nn4)nn3)ccc12,87%
7,O=c1cc(-c2ccccc2)oc2cc(OCCOCCOCCn3cc(-c4cccc(-c5cn(CCOCCOCCOc6ccc7c(=O)cc(-c8ccccc8)oc7c6)nn5)c4)nn3)ccc12,74%
8,COc1cccc(COc2c(-c3ccc(OCCOCCn4cc(CN(CCOc5ccc6c(=O)cc(-c7ccccc7)oc6c5)Cc5ccccc5)nn4)cc3)oc3ccccc3c2=O)c1,79%
9,O=c1cc(-c2ccccc2)oc2cc(OCCn3cc(-c4ccc(-c5cn(CCOc6ccc7occ(-c8ccccc8)c(=O)c7c6)nn5)cc4)nn3)ccc12,87%
10,COCOc1cc(OCc2ccccc2)c2c(=O)cc(-c3ccc(OCCCc4cn(CCOCCOc5cccc(-c6oc7ccccc7c(=O)c6OCc6ccccc6)c5)nn4)cc3)oc2c1,74%
11,O=c1c(OCc2ccccc2)c(-c2ccc(OCCOCCn3cc(CN4CCN(Cc5cn(CCOCCOc6ccc(-c7oc8ccccc8c(=O)c7OCc7ccccc7)cc6)nn5)CC4)nn3)cc2)oc2ccccc12,58%
12,Cc1ccc(O)c(C(=O)/C=C/c2ccc(OCCCCc3cn(CCOCCOCCOc4ccc(-c5oc6ccccc6c(=O)c5OCc5ccccc5)cc4)nn3)cc2)c1,76%
13,COCOc1cc(OCc2ccccc2)c2c(=O)cc(-c3ccc(OCCCc4cn(CCOCCOc5ccc(-c6cc(=O)c7cc(F)ccc7o6)cc5)nn4)cc3)oc2c1,63%
14,O=c1cc(-c2ccccc2)oc2cc(OCCCCc3cn(CCOCCOc4cccc(-c5oc6ccccc6c(=O)c5OCc5ccccc5)c4)nn3)ccc12,62%
15,O=C(/C=C/c1ccc(OCCCCc2cn(CCOCCOCCOc3ccc(-c4oc5ccccc5c(=O)c4OCc4ccccc4)cc3)nn2)cc1)c1ccccc1O,61%
16,C#CCCCCOc1ccc2c(=O)cc(-c3ccccc3)oc2c1,99%
17,O=C(/C=C/c1ccc(OCCCCc2cn(CCOCCOCCOc3ccc(-c4cc(=O)c5ccccc5o4)cc3)nn2)cc1)c1ccccc1O,65%
18,Cc1ccc(C(=O)/C=C/c2ccc(OCCCCc3cn(CCOCCOc4ccc5c(=O)cc(-c6ccccc6)oc5c4)nn3)cc2)c(O)c1,62%
19,CN(CCN(C)Cc1cn(CCOCCOc2ccc(-c3oc4ccccc4c(=O)c3OCc3ccccc3)cc2)nn1)Cc1cn(CCOCCOc2ccc(-c3oc4ccccc4c(=O)c3OCc3ccccc3)cc2)nn1,76%
20,CN(CCN(C)Cc1cn(CCOCCOCCOc2ccc(-c3cc(=O)c4cc(F)ccc4o3)cc2)nn1)Cc1cn(CCOCCOCCOc2ccc(-c3cc(=O)c4cc(F)ccc4o3)cc2)nn1,79%
21,COCOc1cc(OCc2ccccc2)c2c(=O)cc(-c3ccc(OCCCc4cn(CCOCCOCCOc5ccc(-c6cc(=O)c7cc(F)ccc7o6)cc5)nn4)cc3)oc2c1,58%
22,Cc1ccc(O)c(C(=O)/C=C/c2ccc(OCCCCc3cn(CCOCCOCCOc4ccc(-c5cc(=O)c6ccccc6o5)cc4)nn3)cc2)c1,70%

row,Structure (SMILES),Survival
1,COc1cccc(COc2c(-c3ccc(OCCOCCn4cc(CCCCOc5ccc(/C=C/C(=O)c6ccccc6O)cc5)nn4)cc3)oc3ccccc3c2=O)c1,74%
2,C#CCCCCOc1ccc(C=O)cc1,86%
3,O=c1cc(-c2ccc(OCCOCCOCCn3cc(CN4CCN(Cc5cn(CCOCCOCCOc6ccc(-c7cc(=O)c8ccccc8o7)cc6)nn5)CC4)nn3)cc2)oc2ccccc12,100%
4,C#CCCCCOc1ccc(/C=C/C(=O)c2ccc(C)cc2O)cc1,100%
5,Cc1ccc(C(=O)/C=C/c2ccc(OCCCCc3cn(CCOCCOCCOc4ccc(-c5cc(=O)c6ccccc6o5)cc4)nn3)cc2)c(O)c1,55%
6,O=Cc1ccc(OCCCCc2cn(CCOc3cccc4c(=O)cc(-c5ccccc5)oc34)nn2)cc1,83%
7,Cc1ccc2oc(-c3ccc(OCCOCCOCCn4cc(CCCOc5ccc(-c6cc(=O)c7cc(F)ccc7o6)cc5)nn4)cc3)cc(=O)c2c1,82%
8,COc1cccc(COc2c(-c3ccc(OCCOCCn4cc(CNc5ccccc5)nn4)cc3)oc3ccccc3c2=O)c1,89%
9,C#CCN1CCN(CC#C)CC1,81%
10,O=c1cc(-c2ccccc2)oc2cc(OCCOCCOCCn3cc(CN(Cc4ccccc4)Cc4cn(CCOCCOCCOc5ccc6c(=O)cc(-c7ccccc7)oc6c5)nn4)nn3)ccc12,74%
11,O=c1[nH]c(-c2ccc(OCCCc3cn(CCOCCOCCOc4ccc5c(=O)cc(-c6ccccc6)oc5c4)nn3)cc2)nc2ccccc12,60%
12,Cc1ccc(O)c(C(=O)/C=C/c2ccc(OCCCCc3cn(CCOCCOc4ccc(-c5oc6ccccc6c(=O)c5OCc5ccccc5)cc4)nn3)cc2)c1,68%
13,CCc1ccc(O)c(C(=O)/C=C/c2ccc(OCCCCc3cn(CCOCCOCCOc4ccc(-c5oc6ccccc6c(=O)c5OCc5ccccc5)cc4)nn3)cc2)c1,77%
14,[N-]=[N+]=NCCOCCOc1ccc(-c2cc(=O)c3ccccc3o2)cc1,78%
15,COc1cccc(COc2c(-c3ccc(OCCCCc4cn(CCOCCOc5ccc6c(=O)cc(-c7ccccc7)oc6c5)nn4)cc3)oc3ccccc3c2=O)c1,56%
16,O=c1cc(-c2ccc(OCCOCCn3cc(CNc4ccccc4)nn3)cc2)oc2ccccc12,90%
17,C#CCCCOc1ccc(-c2cc(=O)c3ccc(F)cc3o2)cc1,79%
18,COc1cccc(COc2c(-c3ccc(OCCCCc4cn(CCOCCOc5ccc(-c6oc7ccccc7c(=O)c6OCc6ccccc6)cc5)nn4)cc3)oc3ccccc3c2=O)c1,68%
19,Cc1ccc(O)c(C(=O)/C=C/c2ccc(OCCCCc3cn(CCOCCOc4ccc(-c5cc(=O)c6ccccc6o5)cc4)nn3)cc2)c1,60%
20,[N-]=[N+]=NCCOCCOCCOc1ccc(-c2cc(=O)c3ccccc3o2)cc1,85%
